From ChEMBL document CHEMBL1139878, “Rapid evolution of 6-phenylpurine inhibitors of protein kinase B through structure-based design” (J Med Chem, 2007)
Activity calls are given as the source filed them. The calls are words filed in the database; no cut-off is given here.

Assays:
[1] = target: RAC-beta serine/threonine-protein kinase (Homo sapiens, UniProt P31751); assay: Inhibition of PKBbeta by radiometric filter binding assay
PC-3M = assay: Inhibition of PC3M cells by SRB assay after 96 hrs; type: functional; conditions: Homo sapiens
[2] = target: cAMP-dependent protein kinase (PKA) (Homo sapiens, UniProt P22694+P17612+P22612); assay: Inhibition of PKA by radiometric filter binding assay; type: protein assay
HCT-116 = assay: Inhibition of HCT116 cells by SRB assay after 96 hrs; type: functional; conditions: Homo sapiens, HCT-116, 96 h
U-87 MG [3] = assay: Inhibition of U87MG cells by SRB assay after 96 hrs; type: functional, U-87MG ATCC; conditions: Homo sapiens
[4] = target: T1, Serine/threonine-protein kinase AKT (Homo sapiens, UniProt P31751+Q9Y243+P31749); assay: Inhibition of GSK3-beta phosphorylation in PC3M cells after 1 hr by ELISA; type: functional, cell-based
[5] = target: T1, Serine/threonine-protein kinase AKT; assay: Inhibition of GSK3-beta phosphorylation in U87MG cells by ELISA; type: functional, cell-based; conditions: u-87mg atcc
U-87 MG [6] = assay: Decrease in pGSK3-beta protein levels in U87MG cells after 1 hr by Western blotting; type: functional, cell-based; conditions: Homo sapiens; U-87MG ATCC
Outline: (§1)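 U87MG glioblastoma cells were treated for 1 h across a titration of inhibitor concentrations. Phosphorylation states of PI3K-PKB-mTOR pathway components were then read out by Western blot with phospho-specific antibodies.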

U-87 MG [7] = assay: Decrease in pS6 protein levels in U87MG cells after 1 hr by Western blotting; type: functional, cell-based; conditions: Homo sapiens; U-87MG ATCC; outline: as §1
U-87 MG [8] = assay: Decrease in pFKHR protein levels in U87MG cells after 1 hr by Western blotting; type: functional, cell-based; conditions: Homo sapiens; U-87MG ATCC; outline: as §1
U-87 MG [9] = assay: Increase in pSer473-PKB protein levels in U87MG cells after 1 hr by Western blotting; type: functional, cell-based; conditions: Homo sapiens; U-87MG ATCC; outline: as §1
Cytochrome P450 1A2 = target: T2, Cytochrome P450 1A2 (Homo sapiens, UniProt P05177); assay: Inhibition of CYP1A2; type: ADME
T2 sequence (P05177 whole entry): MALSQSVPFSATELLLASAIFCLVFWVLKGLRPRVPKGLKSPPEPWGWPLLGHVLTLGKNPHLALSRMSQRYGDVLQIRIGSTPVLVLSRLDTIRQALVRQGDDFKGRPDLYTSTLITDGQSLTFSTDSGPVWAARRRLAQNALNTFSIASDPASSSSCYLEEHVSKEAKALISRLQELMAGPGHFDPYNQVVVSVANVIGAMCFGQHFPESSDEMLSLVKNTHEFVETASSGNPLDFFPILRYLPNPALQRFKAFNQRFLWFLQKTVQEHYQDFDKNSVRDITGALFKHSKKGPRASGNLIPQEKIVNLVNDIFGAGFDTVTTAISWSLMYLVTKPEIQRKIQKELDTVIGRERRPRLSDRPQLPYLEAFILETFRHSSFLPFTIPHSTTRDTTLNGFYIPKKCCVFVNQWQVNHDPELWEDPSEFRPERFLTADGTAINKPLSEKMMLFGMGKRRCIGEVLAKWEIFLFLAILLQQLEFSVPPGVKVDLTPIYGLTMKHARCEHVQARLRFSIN

Cytochrome P450 2C9 = Cytochrome P450 2C9 (Homo sapiens, UniProt P11712); assay: Inhibition of CYP2C9; type: ADME
Sequence of Cytochrome P450 2C9 (P11712 whole entry): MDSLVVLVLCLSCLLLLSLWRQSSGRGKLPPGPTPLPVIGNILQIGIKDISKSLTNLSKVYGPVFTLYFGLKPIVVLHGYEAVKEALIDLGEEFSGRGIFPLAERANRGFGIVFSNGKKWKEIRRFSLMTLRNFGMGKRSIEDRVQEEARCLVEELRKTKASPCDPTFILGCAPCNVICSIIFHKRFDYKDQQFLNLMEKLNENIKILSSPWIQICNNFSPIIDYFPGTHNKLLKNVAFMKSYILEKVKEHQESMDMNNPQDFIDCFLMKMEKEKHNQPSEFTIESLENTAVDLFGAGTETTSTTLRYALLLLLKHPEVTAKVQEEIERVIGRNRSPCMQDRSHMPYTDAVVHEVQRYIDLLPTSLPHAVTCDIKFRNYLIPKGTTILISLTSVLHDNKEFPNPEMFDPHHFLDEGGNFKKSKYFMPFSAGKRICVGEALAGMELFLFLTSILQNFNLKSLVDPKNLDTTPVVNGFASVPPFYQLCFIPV

Cytochrome P450 2D6 = Cytochrome P450 2D6 (Homo sapiens, UniProt P10635); assay: Inhibition of CYP2D6; type: ADME
Sequence of Cytochrome P450 2D6 (P10635 whole entry): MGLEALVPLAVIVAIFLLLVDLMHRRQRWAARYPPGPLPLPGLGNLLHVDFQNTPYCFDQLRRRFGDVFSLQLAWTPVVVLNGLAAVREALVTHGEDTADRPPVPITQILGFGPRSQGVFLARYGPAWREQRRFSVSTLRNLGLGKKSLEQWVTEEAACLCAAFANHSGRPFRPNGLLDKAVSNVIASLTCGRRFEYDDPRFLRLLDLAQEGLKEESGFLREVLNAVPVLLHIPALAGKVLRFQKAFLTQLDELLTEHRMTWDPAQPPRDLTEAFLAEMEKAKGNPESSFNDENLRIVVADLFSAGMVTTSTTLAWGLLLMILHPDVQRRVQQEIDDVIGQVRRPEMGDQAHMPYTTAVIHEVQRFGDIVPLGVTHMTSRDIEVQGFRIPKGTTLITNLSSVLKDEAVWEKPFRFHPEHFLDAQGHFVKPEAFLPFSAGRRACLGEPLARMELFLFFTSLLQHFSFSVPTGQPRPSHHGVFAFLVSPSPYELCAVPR

Cytochrome P450 3A4 = Cytochrome P450 3A4 (Homo sapiens, UniProt P08684); assay: Inhibition of CYP3A4; type: ADME
Sequence of Cytochrome P450 3A4 (P08684 whole entry): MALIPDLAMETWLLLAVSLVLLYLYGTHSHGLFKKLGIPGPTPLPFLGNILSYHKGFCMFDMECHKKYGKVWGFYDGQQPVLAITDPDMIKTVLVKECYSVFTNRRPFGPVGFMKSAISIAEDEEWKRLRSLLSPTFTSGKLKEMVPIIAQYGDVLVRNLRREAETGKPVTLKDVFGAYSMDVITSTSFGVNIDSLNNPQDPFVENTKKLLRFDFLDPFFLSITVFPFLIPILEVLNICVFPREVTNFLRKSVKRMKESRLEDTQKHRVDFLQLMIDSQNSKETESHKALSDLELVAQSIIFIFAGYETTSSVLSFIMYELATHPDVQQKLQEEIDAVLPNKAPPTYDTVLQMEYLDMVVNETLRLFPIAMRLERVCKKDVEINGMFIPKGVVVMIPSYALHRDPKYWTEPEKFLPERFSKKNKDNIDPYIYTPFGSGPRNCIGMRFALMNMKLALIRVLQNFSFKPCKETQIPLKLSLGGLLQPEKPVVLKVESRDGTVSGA

Cytochrome P450 2C19 = Cytochrome P450 2C19 (Homo sapiens, UniProt P33261); assay: Inhibition of CYP2C19; type: ADME
Sequence of Cytochrome P450 2C19 (P33261 whole entry): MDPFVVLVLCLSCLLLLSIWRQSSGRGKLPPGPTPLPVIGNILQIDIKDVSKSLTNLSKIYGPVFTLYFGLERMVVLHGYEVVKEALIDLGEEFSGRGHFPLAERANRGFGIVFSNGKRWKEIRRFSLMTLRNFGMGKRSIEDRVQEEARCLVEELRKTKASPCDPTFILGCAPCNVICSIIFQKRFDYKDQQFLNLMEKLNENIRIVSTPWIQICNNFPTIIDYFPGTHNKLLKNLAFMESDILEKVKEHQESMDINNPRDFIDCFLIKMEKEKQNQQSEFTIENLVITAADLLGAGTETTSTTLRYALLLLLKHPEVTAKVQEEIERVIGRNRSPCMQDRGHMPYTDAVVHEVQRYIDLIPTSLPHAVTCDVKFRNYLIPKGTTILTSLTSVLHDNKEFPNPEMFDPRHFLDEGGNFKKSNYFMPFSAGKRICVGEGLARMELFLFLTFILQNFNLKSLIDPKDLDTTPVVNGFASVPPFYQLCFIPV

Sequence of RAC-beta serine/threonine-protein kinase (P31751 whole entry): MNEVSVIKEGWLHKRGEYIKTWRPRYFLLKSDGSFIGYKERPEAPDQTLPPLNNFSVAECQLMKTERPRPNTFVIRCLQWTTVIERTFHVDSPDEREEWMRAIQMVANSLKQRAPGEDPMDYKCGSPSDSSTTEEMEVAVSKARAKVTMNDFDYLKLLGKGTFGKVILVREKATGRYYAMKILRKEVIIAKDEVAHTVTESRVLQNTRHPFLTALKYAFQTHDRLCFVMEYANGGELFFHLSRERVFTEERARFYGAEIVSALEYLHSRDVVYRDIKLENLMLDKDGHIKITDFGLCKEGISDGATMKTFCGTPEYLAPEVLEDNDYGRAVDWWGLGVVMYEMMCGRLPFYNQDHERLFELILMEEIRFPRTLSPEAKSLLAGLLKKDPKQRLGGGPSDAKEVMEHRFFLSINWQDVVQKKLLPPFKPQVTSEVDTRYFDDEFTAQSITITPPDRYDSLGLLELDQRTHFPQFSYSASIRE

IC50 [1] [µM] | GI50 (PC-3M) [µM] | IC50 [2] [µM] | SMILES | also measured
0.4 | 32 |  | NC(c1ccccc1)c1ccc(-c2ncnc3[nH]cnc23)cc1 (centres undefined) | 
6.9 | > 50 | 5.2 | CNCc1ccc(-c2ncnc3[nH]cnc23)cc1 | 
0.01 | 16 | 0.015 | CNC(c1ccc(Cl)cc1)c1ccc(-c2ncnc3[nH]cnc23)cc1 (centres undefined) | 
1.6 | > 50 | 5.5 | CNCc1cccc(-c2ncnc3[nH]cnc23)c1 | 
 | 4.5 | 0.033 | Clc1ccc(C2(c3ccc(-c4ncnc5[nH]cnc45)cc3)CCNCC2)cc1 | GI50 (HCT-116): 5.7 µM; GI50 (U-87 MG [3]): 8.7 µM; IC50 [4]: 6 µM; IC50 [5]: 1.9 µM; Activity (U-87 MG [6]): Active; Activity (U-87 MG [7]): Active; Activity (U-87 MG [8]): Active; Activity (U-87 MG [9]): Active; IC50 (Cytochrome P450 1A2): > 10 µM; IC50 (Cytochrome P450 2C9): > 10 µM; IC50 (Cytochrome P450 2D6): > 10 µM; IC50 (Cytochrome P450 3A4): 10 µM; IC50 (Cytochrome P450 2C19): 1.6 µM
0.009 | 28 |  | NC(c1ccc(Cl)cc1)c1ccc(-c2ncnc3[nH]cnc23)cc1 (centres undefined) | 
0.43 | 32 | 0.61 | NC(Cc1ccccc1)c1ccc(-c2ncnc3[nH]cnc23)cc1 (centres undefined) | 

SMILES | IC50 [1] [µM] | GI50 (PC-3M) [µM] | IC50 [2] [µM] | also measured
NCCc1cccc(-c2ncnc3[nH]cnc23)c1 | 3.2 | > 50 |  | 
NCCc1ccc(-c2ncnc3[nH]cnc23)cc1 | 9.5 |  |  | 
